Experimental data as given in ChEMBL document CHEMBL1629686, “Substrate selectivity and a novel role in inhibitor discrimination by residue 237 in the KPC-2 beta-lactamase” (Antimicrob Agents Chemother, 2010).

Assays:
[1] = Inhibition of Klebsiella pneumoniae 1534 beta-lactamase KPC-2 T237S mutant by competitive assay
Procedure, shortened: (§1)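 Direct competition assay at steady state with purified enzyme at 10 nM. Inhibitor was varied from 5 μM to 5 mM, with nitrocefin 100 μM final as reporter substrate. 1/v0 was plotted against [I], and Ki(observed) was taken as y-intercept divided by slope. This was corrected by 1 + [S]/Km(nitrocefin).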

[2] = Inhibition of Klebsiella pneumoniae 1534 beta-lactamase KPC-2 T237A mutant by competitive assay; procedure, shortened: as §1
Klebsiella pneumoniae [3] = assay: Ratio of Ki for Klebsiella pneumoniae 1534 beta-lactamase KPC-2 T237A mutant to Ki for wild type Klebsiella pneumoniae beta-lactamase KPC-2 by competitive assay
Klebsiella pneumoniae [4] = assay: Ratio of Ki for Klebsiella pneumoniae 1534 beta-lactamase KPC-2 T237S mutant to Ki for Klebsiella pneumoniae wild type beta-lactamase KPC-2 by competitive assay; procedure, shortened: as §1
[5] = substrate: CO/N=C(\C(=O)N[C@@H]1C(=O)N2C(C(=O)O)=C(COC(C)=O)CS[C@H]12)c1csc(N)n1; assay: (§2) Ratio of Kcat/Km for Klebsiella pneumoniae 1534 beta-lactamase KPC-2 by spectrophotometric analysis
Procedure, shortened: (§3)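 Purified KPC-2 was expressed in E. coli (DH10B or IPTG-induced Origami2 DE3 pLys), released by periplasmic lysis, and purified by preparative isoelectric focusing. It was assayed at 10 nM in 10 mM PBS pH 7.4 at room temperature, with substrate in molar excess for pseudo-first-order conditions. Hydrolysis was read on a diode-array spectrophotometer, and Vmax and Km came from nonlinear least-squares Michaelis-Menten fits.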

[6] = substrate: O=C(Cc1cccs1)N[C@@H]1C(=O)N2C(C(=O)O)=C(/C=C/c3ccc([N+](=O)[O-])cc3[N+](=O)[O-])CS[C@H]12; assay: as §2; procedure, shortened: as §3
[7] = substrate: CCN1CCN(C(=O)N[C@@H](C(=O)N[C@@H]2C(=O)N3[C@@H]2SC(C)(C)[C@@H]3C(=O)O)c2ccccc2)C(=O)C1=O; assay: as §2; procedure, shortened: as §3
[8] = substrate: CC(=O)OCC1=C(C(=O)O)N2C(=O)[C@@H](NC(=O)Cc3cccs3)[C@H]2SC1; assay: as §2; procedure, shortened: as §3
[9] = substrate: C[C@@H](O)[C@H]1C(=O)N2C(C(=O)O)=C(SCCNC=N)C[C@H]12; assay: as §2; procedure, shortened: as §3
[10] = substrate: CO/N=C(\C(=O)N[C@@H]1C(=O)N2C(C(=O)O)=C(COC(C)=O)CS[C@H]12)c1csc(N)n1; assay: (§4) Activity of Klebsiella pneumoniae 1534 beta-lactamase KPC-2 by spectrophotometric analysis; procedure, shortened: as §3
[11] = substrate: O=C(Cc1cccs1)N[C@@H]1C(=O)N2C(C(=O)O)=C(/C=C/c3ccc([N+](=O)[O-])cc3[N+](=O)[O-])CS[C@H]12; assay: as §4; procedure, shortened: as §3
[12] = substrate: CCN1CCN(C(=O)N[C@@H](C(=O)N[C@@H]2C(=O)N3[C@@H]2SC(C)(C)[C@@H]3C(=O)O)c2ccccc2)C(=O)C1=O; assay: as §4; procedure, shortened: as §3
[13] = substrate: CC(=O)OCC1=C(C(=O)O)N2C(=O)[C@@H](NC(=O)Cc3cccs3)[C@H]2SC1; assay: as §4; procedure, shortened: as §3
[14] = substrate: C[C@@H](O)[C@H]1C(=O)N2C(C(=O)O)=C(SCCNC=N)C[C@H]12; assay: as §4; procedure, shortened: as §3

Row | Molecule | Ki [1] | Ki [2] | fold change (FC) (Klebsiella pneumoniae [3]) | fold change (FC) (Klebsiella pneumoniae [4]) | kcat/Km [5] | kcat/Km [6] | kcat/Km [7] | kcat/Km [8] | kcat/Km [9] | Km [10] | kcat [10] | Km [11] | kcat [11] | Km [12] | kcat [12] | Km [13] | kcat [13] | Km [14] | kcat [14]
1 | CC1(C)[C@H](C(=O)O)N2C(=O)C[C@H]2S1(=O)=O [SULBACTAM] | 97 µM | 703 µM | 4.2 | 1.7 | – | – | – | – | – | – | – | – | – | – | – | – | – | – | –
2 | C[C@]1(Cn2ccnn2)[C@H](C(=O)O)N2C(=O)C[C@H]2S1(=O)=O [TAZOBACTAM] | 53 µM | 174 µM | 2.2 | 1.7 | – | – | – | – | – | – | – | – | – | – | – | – | – | – | –
3 | Carbapenem-hydrolyzing beta-lactamase KPC (Klebsiella pneumoniae), Q9F663 (protein) MSLYRRLVLLSCLSWPLAGFSATALTNLVAEPFAKLEQDFGGSIGVYAMDTGSGATVSYRAEERFPLCSSFKGFLAAAVLARSQQQAGLLDTPIRYGKNALVPWSPISEKYLTTGMTVAELSAAAVQYSDNAAANLLLKELGGPAGLTAFMRSIGDTTFRLDRWELELNSAIPGDARDTSSPRAVTESLQKLTLGSALAAPQRQQFVDWLKGNTTGNHRIRAAVPADWAVGDKTGTCGVYGTANDYAVVWPTGRAPIVLAVYTRAPNKDDKHSEAVIAAAARLALEGLGVNGQ | – | – | – | – | 0.7 µM⁻¹ s⁻¹ | 8.7 µM⁻¹ s⁻¹ | 3.4 µM⁻¹ s⁻¹ | 3.1 µM⁻¹ s⁻¹ | 1 µM⁻¹ s⁻¹ | 207 µM | 142 s⁻¹ | 6 µM | 52 s⁻¹ | 15 µM | 51 s⁻¹ | 14 µM | 44 s⁻¹ | 19 µM | 19 s⁻¹
